Results as given in PubChem BioAssay AID492976 (The Scripps Research Institute Molecular Screening Center, 2010).
Activity calls are given as the source filed them.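 How the source made its calls: active means inhibition of 35% or more of the parasite aminopeptidase activity in malaria cell lysate; inactive means inhibition below 35%.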

Target: Aminopeptidase N (Plasmodium falciparum (isolate 3D7)) (UniProt O96935)
Assay: M1 aminopeptidase activity inhibition, P. falciparum lysate – cell lysate, fluorescence, malaria cell lysate, powder samples, late-stage follow-up (AID 492976)
Conditions: H-Arg-NHMec fluorogenic substrate, at 5 µM, active compounds read high
Procedure, shortened: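 Assay system: P. falciparum cell lysate; input: malaria lysate at 10 µg/mL final; buffer or medium: Tris-HCl, pH 7.5; dosing: 5 µM, one dose; incubation: 10 min preincubation, 30 min reading; technique: kinetic NHMec fluorescence, ex 370 nm, em 460 nm, 60-s intervals; measure: % inhibition vs control wells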

Chain of Aminopeptidase N (Plasmodium falciparum (isolate 3D7)) (O96935 whole entry, looked up): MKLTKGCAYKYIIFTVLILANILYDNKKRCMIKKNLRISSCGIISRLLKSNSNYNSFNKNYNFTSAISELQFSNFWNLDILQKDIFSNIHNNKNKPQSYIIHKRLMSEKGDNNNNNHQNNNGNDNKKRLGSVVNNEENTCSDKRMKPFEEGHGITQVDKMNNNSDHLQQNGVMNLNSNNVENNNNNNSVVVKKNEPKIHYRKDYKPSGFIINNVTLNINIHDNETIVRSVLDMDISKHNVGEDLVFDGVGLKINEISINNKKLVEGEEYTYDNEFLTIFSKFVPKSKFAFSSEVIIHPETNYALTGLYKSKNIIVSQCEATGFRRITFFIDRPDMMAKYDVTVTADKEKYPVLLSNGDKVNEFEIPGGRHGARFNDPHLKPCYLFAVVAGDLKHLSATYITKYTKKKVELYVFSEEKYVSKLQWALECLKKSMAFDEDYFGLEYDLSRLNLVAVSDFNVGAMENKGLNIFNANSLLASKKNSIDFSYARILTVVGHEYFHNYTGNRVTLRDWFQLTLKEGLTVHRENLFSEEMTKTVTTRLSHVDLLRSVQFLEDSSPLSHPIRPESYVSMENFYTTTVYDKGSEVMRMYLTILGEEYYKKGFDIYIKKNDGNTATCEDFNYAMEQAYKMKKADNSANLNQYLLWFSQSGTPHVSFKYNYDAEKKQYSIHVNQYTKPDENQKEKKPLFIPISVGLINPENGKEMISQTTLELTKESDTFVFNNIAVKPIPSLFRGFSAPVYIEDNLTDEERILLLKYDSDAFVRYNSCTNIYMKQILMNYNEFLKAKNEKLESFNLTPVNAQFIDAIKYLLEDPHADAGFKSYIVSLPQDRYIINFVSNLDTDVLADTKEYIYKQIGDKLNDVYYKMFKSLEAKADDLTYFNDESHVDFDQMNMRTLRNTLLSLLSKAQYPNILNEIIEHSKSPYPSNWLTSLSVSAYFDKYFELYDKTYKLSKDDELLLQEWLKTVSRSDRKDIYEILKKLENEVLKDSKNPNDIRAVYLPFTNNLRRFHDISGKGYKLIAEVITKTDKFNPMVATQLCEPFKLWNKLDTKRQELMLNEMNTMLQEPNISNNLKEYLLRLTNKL

SMILES	inhibition
O=C(NCc1ccco1)C1CCCN(S(=O)(=O)c2cccc3nonc23)C1 (stereo not drawn)	0% (inactive)
O=C(O)CCC(=O)N1N=C(c2c(-c3ccccc3)c3cc(Cl)ccc3[nH]c2=O)CC1c1cccs1 (stereo not drawn)	3% (inactive)
CC(=O)N1N=C(c2c(O)n(C)c(=O)n(C)c2=O)CC1c1ccccc1 (stereo not drawn)	0% (inactive)
COc1ccc(C2CC(c3c(-c4ccccc4)c4cc(Cl)ccc4[nH]c3=O)=NN2C(=O)CCC(=O)O)cc1 (stereo not drawn)	0% (inactive)
COc1ccccc1-c1nc2ccccc2c(=O)n1NC(=O)c1cccs1	0% (inactive)
O=C(NCCC1=CCCCC1)C1CCN(S(=O)(=O)c2ccc(Br)s2)CC1	13% (inactive)
O=C1N=c2ccccc2=C1c1sc(=S)n(NC(=O)c2ccccc2)c1O	0% (inactive)
O=C(NCc1cccc(F)c1)C1CCN(S(=O)(=O)Cc2ccccc2)CC1	35%
O=C(O)CCC(=O)N1N=C(c2c(-c3ccccc3)c3cc(Cl)ccc3[nH]c2=O)CC1c1ccco1 (stereo not drawn)	2% (inactive)
O=C(Nn1c(C2CCC2)nc2ccccc2c1=O)c1cccs1	0% (inactive)
COc1ccc(OC)c(/C=C2\SC(=S)N(C(C(=O)O)c3ccccc3)C2=O)c1 (stereo not drawn)	0% (inactive)
O=C1N=c2ccccc2=C1c1sc(=S)n(NC(=O)c2cccc(O)c2)c1O	17% (inactive)
O=C1/C(=C/c2cccs2)SC(=S)N1NS(=O)(=O)c1ccccc1	0% (inactive)
